Test results taken from ChEMBL document CHEMBL1129379, “Heterocyclic ureas: inhibitors of acyl-CoA:cholesterol O-acyltransferase as hypocholesterolemic agents” (J Med Chem, 1996).

Key:
Rattus norvegicus [1] = experiment: Percent change in plasma TC in the chronic C-fed rat model of pre-established hypercholesterolemia. Dose at 10 mg/kg; type: functional
Method in brief: (§1)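 Chronic rat model of pre-established hypercholesterolemia: 1 week on high-cholesterol diet, then compound dosed orally once daily for 1 week. Plasma total cholesterol, HDL-C and non-HDL-C expressed as percent change versus control; p < 0.05 flagged.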

Canis familiaris = experiment: Percent change in plasma cholesterol in dog at 3 mg/kg; type: functional, Canis lupus familiaris
Method in brief: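 Cholesterol-fed female Beagle dogs given bulk drug in capsules before meals, daily for 1 week, at 3 mg/kg po. Plasma total cholesterol compared before and after treatment as percent change; paired two-tailed t-test, n = 6.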

Rattus norvegicus [2] = experiment: Percent change in non-HDL-C Dose at 3 mg/kg; type: functional; method in brief: as §1
Rattus norvegicus [3] = experiment: Percent change in HDL-CDose at 3 mg/kg; type: functional; method in brief: as §1
Rattus norvegicus [4] = experiment: Percent change in HDL-CDose at 30 mg/kg; type: functional; method in brief: as §1
Rattus norvegicus [5] = experiment: Percent change in HDL-CDose at 10 mg/kg; type: functional; method in brief: as §1
O-acyltransferase = O-acyltransferase (Oryctolagus cuniculus, UniProt G1SFD9); experiment: Acyl coenzyme A:cholesterol acyltransferase 1 inhibition in vitro measured in rabbit intestinal microsomes; design: species or system Intestine
[6] = biological target: T1, Sterol O-acyltransferase 1 (Rattus norvegicus) (UniProt O70536); experiment: Percent change in plasma TC in the chronic C-fed rat model of pre-established hypercholesterolemia. Dose at 30 mg/kg; type: functional, organism-based; design: dose 30 mg/kg; method in brief: as §1
T1 sequence (whole entry): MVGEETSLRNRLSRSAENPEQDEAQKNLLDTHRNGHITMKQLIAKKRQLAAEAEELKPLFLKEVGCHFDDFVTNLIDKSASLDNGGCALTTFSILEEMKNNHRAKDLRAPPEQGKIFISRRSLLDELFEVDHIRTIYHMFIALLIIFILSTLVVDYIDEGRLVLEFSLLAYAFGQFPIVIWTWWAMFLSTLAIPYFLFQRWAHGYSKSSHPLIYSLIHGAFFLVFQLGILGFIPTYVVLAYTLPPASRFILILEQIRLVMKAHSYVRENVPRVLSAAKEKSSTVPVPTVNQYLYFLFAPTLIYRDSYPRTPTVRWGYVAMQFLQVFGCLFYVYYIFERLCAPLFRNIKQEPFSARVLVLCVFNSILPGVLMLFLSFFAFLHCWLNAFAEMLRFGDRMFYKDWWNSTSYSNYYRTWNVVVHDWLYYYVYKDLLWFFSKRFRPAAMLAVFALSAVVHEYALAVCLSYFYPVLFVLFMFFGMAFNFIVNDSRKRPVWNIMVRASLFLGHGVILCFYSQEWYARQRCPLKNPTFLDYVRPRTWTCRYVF

Rattus norvegicus [7] = experiment: Percent change in non-HDL-C Dose at 10 mg/kg; type: functional; method in brief: as §1
[8] = biological target: T1, Sterol O-acyltransferase 1 (Rattus norvegicus); experiment: Percent change in plasma total cholesterol in an acute cholesterol-fed rat model of hypercholesterolemia, dose at 30 mg/kg; type: functional, organism-based; design: dose 30 mg/kg
[9] = biological target: T1, Sterol O-acyltransferase 1 (Rattus norvegicus); experiment: Percent change in plasma total cholesterol in an acute cholesterol-fed rat model of hypercholesterolemia, dose at 3 mg/kg; type: functional, organism-based; design: dose 3 mg/kg
Rattus norvegicus [10] = experiment: Percent change in non-HDL-C Dose at 30 mg/kg; type: functional; method in brief: as §1
Rattus norvegicus [11] = experiment: Percent change in plasma TC in the chronic C-fed rat model of pre-established hypercholesterolemia. Dose at 3 mg/kg; type: functional; method in brief: as §1

IC50 (O-acyltransferase): 12 nM | Delta TC [6]: -61% | Delta TC [8]: -65% | Delta TC [9]: -56%
Compound: CCCCCCCCCCCCCCN1NN=C(NC(=O)Nc2c(C(C)C)cccc2C(C)C)N1
Delta TC (Rattus norvegicus [1]): -53% | Delta plasma cholesterol (Canis familiaris): -22% | Non-HDL-C (Rattus norvegicus [2]): -48% | Delta HDL-C (Rattus norvegicus [3]): 47% | Delta HDL-C (Rattus norvegicus [4]): 93% | Delta HDL-C (Rattus norvegicus [5]): 87% | Non-HDL-C (Rattus norvegicus [7]): -61% | Non-HDL-C (Rattus norvegicus [10]): -68% | Delta TC (Rattus norvegicus [11]): -43%
